# Results: ChEMBL document CHEMBL4020827, “Targeting Multiple Effector Pathways in Pancreatic Ductal Adenocarcinoma with a G-Quadruplex-Binding Small Molecule” (J Med Chem, 2018)
# Activity calls are given as the source filed them. The rule behind the calls is not given here.
# Columns and labels:
# MIA PaCa-2 [1] = assay: Effect on GLI4 gene expression in human MIAPaCa2 cells at 400 nM after 24 hrs by RNA sequence analysis relative to control; assay type: functional
# Method in brief: (§1)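 PANC-1 (0.35 x 10^6) or MIA PaCa-2 (1.5 x 10^6) cells seeded overnight in 60 mm plates, then exposed to 400 nM compound for 6 or 24 h; untreated cells as controls. Cells were mycoplasma-free and STR-certified. Differential expression by RNA-seq, called at FDR < 0.1.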
# [2] = Selectivity index, ratio of IC50 for human WI38 cells to IC50 for human MIAPaCa2 cells; assay type: functional
# Method in brief: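 SRB growth-inhibition assay over 96 h with compounds dissolved in water; cells grown in 10 % FBS at 37 °C, 5% CO2. Absorbance at 540 nm as a percentage of untreated wells gives the IC50. Values are averages of >3 determinations, with the ratio taken as WI-38 IC50 over MIA PaCa-2 IC50.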
# [3] = Solubility of the compound in saline; assay type: physicochemical
# MIA PaCa-2 [4] = assay: Effect on SHANK2 gene expression in human MIAPaCa2 cells at 400 nM after 6 hrs by RNA sequence analysis relative to control; assay type: functional
# Method in brief: (§2)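 RNA-seq: cells seeded overnight in 60 mm plates (PANC-1 0.35 x 10^6, MIA PaCa-2 1.5 x 10^6 cells/well), then exposed to 400 nM compound for 6 or 24 h against untreated controls. Cell lines mycoplasma-free by RNA-capture ELISA and STR-profiled. Differentially expressed genes called at FDR < 0.1.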
# [5] = Toxicity in iv dosed CD-1 nude mouse assessed as death measured up to 72 hrs; assay type: organism-based; details: in vivo
# Method in brief: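 CD1 nude mice, two per group, given single IV doses in saline (10, 20, 30, 35, 40, 45, 50 and 60 mg/kg), with repeat dosing weekly. Watched for adverse effects for up to 72 h. Tolerated dose taken as highest cohort in which all mice survived without observed ill-effects.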
# CAPAN-1 = assay: Growth inhibition of human Capan1 cells after 96 hrs by SRB assay; assay type: functional, cell-based; details: CAPAN-1, 96 h
# Method in brief: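 Cell lines kept at 37 °C, 5% CO2 in medium with 10% FBS and 2 mM L-glutamine. Compound dissolved in water, filter-sterilised, 10 mM stock diluted into media. Growth read by 96 h sulforhodamine B assay, absorbance at 540 nm. IC50 taken from mean absorbance per concentration as % of untreated wells, >3 individual determinations with standard deviations.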
# [6] = Binding affinity to 5'-FAM/3'-TAMRA labeled HSP90A promoter G-quadruplex DNA (unknown origin) assessed as change in melting temperature at 1 uM by FRET assay
# Method in brief: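 FRET melting of FAM/TAMRA dual-labelled promoter G4 oligonucleotides, 400 nM, annealed at 95 °C for 10 min in 60 mM potassium cacodylate (pH 7.4) then cooled to RT. Ligand at 1 μM in solution with 50 mM K+. Fluorescence (ex 450–495, em 515–545 nm) read every 0.5 °C over 30–100 °C with a 30 sec hold per step. ΔTm from curve fitting; triplicate measurements.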
# PANC-1 [7] = assay: Effect on MAPK11 gene expression in human PANC1 cells at 400 nM after 6 hrs by RNA sequence analysis relative to control; assay type: functional
# PANC-1 [8] = assay: Effect on PAK1 gene expression in human PANC1 cells at 400 nM after 6 hrs by RNA sequence analysis relative to control; assay type: functional
# Homo sapiens = species on record: Homo sapiens; assay: Stabilization of G-quadruplex DNA in human PANC1 cells assessed as increase in BG4 foci at 400 nM after 6 to 24 hrs by FITC/Cy5/DAPI staining based immunofluorescence assay; assay type: cell-based
# MIA PaCa-2 [9] = assay: Effect on SMO gene expression in human MIAPaCa2 cells at 400 nM after 24 hrs by RNA sequence analysis relative to control; assay type: functional; method in brief: as §2
# MIA PaCa-2 [10] = assay: Antitumor activity against human MIAPaCa2 cells xenografted in CD-1 nude mouse assessed as change in tumor volume at 10 mg/kg, iv administered twice weekly for 4 weeks measured on day 29 relative to control; assay type: functional
# Method in brief: (§3)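 Female CD-1 nude mice (2-3 months, 20−25 g) given 5 x 10^6 MIA PaCa-2 cells subcutaneously in right flank with Matrigel; dosing began once tumors were established (approx. 13 days, mean 0.05 cm3). Eight mice/group, IV in saline twice weekly for 28 days (8 doses) against a saline group. Tumors measured by calliper (length × width × height × π/6), with body weight. Student's t test.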
# MIA PaCa-2 [11] = assay: Antitumor activity against human MIAPaCa2 cells xenografted in CD-1 nude mouse assessed as change in tumor volume at 15 mg/kg, iv administered twice weekly for 4 weeks measured on day 62 relative to control; assay type: functional; method in brief: as §3
# MIA PaCa-2 [12] = assay: Effect on PARD6A gene expression in human MIAPaCa2 cells at 400 nM after 24 hrs by RNA sequence analysis relative to control; assay type: functional
# MIA PaCa-2 [13] = assay: Effect on mLST8 gene expression in human MIAPaCa2 cells at 400 nM after 24 hrs by RNA sequence analysis relative to control; assay type: functional; method in brief: as §2
# PANC-1 [14] = assay: Effect on MAPK9 gene expression in human PANC1 cells at 400 nM after 24 hrs by RNA sequence analysis relative to control; assay type: functional
# PANC-1 [15] = assay: Effect on TP73 gene expression in human PANC1 cells at 400 nM after 24 hrs by RNA sequence analysis relative to control; assay type: functional; method in brief: as §2
# MIA PaCa-2 [16] = assay: Effect on GLI4 gene expression in human MIAPaCa2 cells at 400 nM after 6 hrs by RNA sequence analysis relative to control; assay type: functional; method in brief: as §1
# PANC-1 [17] = assay: Effect on PIK3R2 gene expression in human PANC1 cells at 400 nM after 6 hrs by RNA sequence analysis relative to control; assay type: functional
# MIA PaCa-2 [18] = assay: Effect on ARF6 gene expression in human MIAPaCa2 cells at 400 nM after 6 hrs by RNA sequence analysis relative to control; assay type: functional; method in brief: as §1
# PANC-1 [19] = assay: Effect on IGF2 gene expression in human PANC1 cells at 400 nM after 6 hrs by RNA sequence analysis relative to control; assay type: functional; method in brief: as §1
# MIA PaCa-2 [20] = assay: Antitumor activity against human MIAPaCa2 cells xenografted in CD-1 nude mouse assessed as change in tumor volume at 10 mg/kg, iv administered twice weekly for 4 weeks measured on day 62 relative to control; assay type: functional; method in brief: as §3
# PANC-1 [21] = assay: Effect on PRKCZ gene expression in human PANC1 cells at 400 nM after 6 hrs by RNA sequence analysis relative to control; assay type: functional; method in brief: as §2
# MIA PaCa-2 [22] = assay: Effect on SHC2 gene expression in human MIAPaCa2 cells at 400 nM after 24 hrs by RNA sequence analysis relative to control; assay type: functional; method in brief: as §2
# PANC-1 [23] = assay: Effect on mLST8 gene expression in human PANC1 cells at 400 nM after 24 hrs by RNA sequence analysis relative to control; assay type: functional; method in brief: as §2
# MIA PaCa-2 [24] = assay: Effect on PARD6A gene expression in human MIAPaCa2 cells at 400 nM after 6 hrs by RNA sequence analysis relative to control; assay type: functional
# MIA PaCa-2 [25] = assay: Effect on ROBO3 gene expression in human MIAPaCa2 cells at 400 nM after 6 hrs by RNA sequence analysis relative to control; assay type: functional; method in brief: as §2
smiles,measurement,setting,value
O=C1c2ccc3c4c(c(NCCN5CCCC5)cc(c24)C(=O)N1CCCN1CCOCC1)C(=O)N(CCCN1CCOCC1)C3=O,log2FC,MIA PaCa-2 [1],-1.85
same,Ratio IC50,[2],170
same,solubility,[3],> 10000 µg/mL
same,log2FC,MIA PaCa-2 [4],-1.87
same,MTD at 72 h,[5],45 to 50 mg/kg
same,IC50,CAPAN-1,16 nM
same,ΔTm,[6],15.7 °C
same,log2FC,PANC-1 [7],-0.38
same,log2FC,PANC-1 [8],-0.54
same,Activity,Homo sapiens,Active
same,log2FC,MIA PaCa-2 [9],-1.21
same,Activity,MIA PaCa-2 [10],-53.3%
same,Activity,MIA PaCa-2 [11],-85%
same,log2FC,MIA PaCa-2 [12],-1.4
same,log2FC,MIA PaCa-2 [13],-1.28
same,log2FC,PANC-1 [14],-0.75
same,log2FC,PANC-1 [15],-0.99
same,log2FC,MIA PaCa-2 [16],-1.71
same,log2FC,PANC-1 [17],-0.45
same,log2FC,MIA PaCa-2 [18],-0.89
same,log2FC,PANC-1 [19],-1.15
same,Activity,MIA PaCa-2 [20],-51.7%
same,log2FC,PANC-1 [21],-1.44
same,log2FC,MIA PaCa-2 [22],-1.96
same,log2FC,PANC-1 [23],-1.72
same,log2FC,MIA PaCa-2 [24],-0.83
same,log2FC,MIA PaCa-2 [25],-0.86
